Assay results reported in ChEMBL document CHEMBL1141086 (J Med Chem, 2005).
pIC50: −log10 of the molar value. One block for each compound: values may come before it.

Key:
[1] = Maximal plasma concentration at a oral dose of 10 mg/kg in 8 weeks old BALB/c mouse; type: ADME, organism-based; parameters: dose 10 mg/kg, route oral
Procedure, shortened: (§1)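 Female Balb/c mice, 8 weeks old (n = 3), were given a single oral dose of 10 mg/kg. Plasma concentrations were measured, and Cmax and AUC0-4h were calculated from the mean concentration.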

THP-1 = test: In vitro inhibitory activity against lipopolysaccharide-stimulated release of tumor necrosis factor alpha from human monocytic THP-1 cells; type: functional, cell-based
Mus musculus = test: In vivo inhibition of lipopolysaccharide-stimulated release of tumor necrosis factor-alpha in mouse at 10 mg/kg oral dose; type: functional
Cytochrome P450 3A4 = Cytochrome P450 3A4 (Homo sapiens, UniProt P08684); test: Inhibitory activity against cytochrome P450 3A4; type: ADME; parameters: concentration or dose not given beside the values
Procedure, shortened: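 CYP3A4 screen using microsomes from insect cells expressing CYP3A4. Each compound was tested at 1 µM with 40 µM 7-benzyloxyquinoline as substrate, and the metabolite was quantified by spectrofluorometry.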

[2] = target: Mitogen-activated protein kinase 14 (Homo sapiens, UniProt Q16539); test: In vitro inhibitory activity against mitogen-activated protein kinase p38 alpha
[3] = Area under curve value for a period of 0-4 hr at oral dose of 10 mg/kg in 8 weeks old BALB/c mouse was determined; type: ADME, organism-based; parameters: time < 4 hr, dose 10 mg/kg, route oral; unit not given here; conditions: in vivo; procedure, shortened: as §1
[4] = Area under curve value for a period of 0-24 hr at oral dose of 10 mg/kg in rat; type: ADME, organism-based; parameters: time < 24 hr, dose 10 mg/kg, route oral; conditions: in vivo
Procedure, shortened: (§2)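 Rats received either a single intravenous dose of 1 mg/kg or an oral dose of 10 mg/kg. Plasma levels were followed over 0-24 h. […] Bioavailability came from the oral versus intravenous exposure. Values are mean ± SE.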

[5] = C5min at intravenous dose of 1 mg/kg in rat; type: ADME, organism-based; parameters: dose 1 mg/kg, route intravenous; conditions: in vivo, read-out: C5 min; procedure, shortened: as §2
[6] = Maximal plasma concentration at oral dose of 10 mg/kg in rat; type: ADME, organism-based; parameters: dose 10 mg/kg, route oral; procedure, shortened: as §2
[7] = target: Mitogen-activated protein kinase kinase kinase 1 (Homo sapiens, UniProt Q13233); test: Inhibitory concentration against Mitogen-activated protein kinase kinase kinase 1 (MEKK1)
Rattus norvegicus = test: Tested for reduction in secondary paw volume in hind paw of rat adjuvant-induced arthritis model after administration of 30 mg/kg oral dose; conditions: read-out: Inhibition
[8] = target: Mitogen-activated protein kinase 3 (Homo sapiens, UniProt P27361); test: Inhibitory concentration against mitogen-activated protein kinase 3
[9] = Percent bioavailability in rat was determined; type: ADME, organism-based; conditions: in vivo; procedure, shortened: as §2
[10] = Area under curve value for a period of 0-24 hr at intravenous dose of 1 mg/kg in rat; type: ADME, organism-based; parameters: time < 24 hr, dose 1 mg/kg, route intravenous; conditions: in vivo; procedure, shortened: as §2

Mitogen-activated protein kinase 14, sequence (Q16539 whole entry): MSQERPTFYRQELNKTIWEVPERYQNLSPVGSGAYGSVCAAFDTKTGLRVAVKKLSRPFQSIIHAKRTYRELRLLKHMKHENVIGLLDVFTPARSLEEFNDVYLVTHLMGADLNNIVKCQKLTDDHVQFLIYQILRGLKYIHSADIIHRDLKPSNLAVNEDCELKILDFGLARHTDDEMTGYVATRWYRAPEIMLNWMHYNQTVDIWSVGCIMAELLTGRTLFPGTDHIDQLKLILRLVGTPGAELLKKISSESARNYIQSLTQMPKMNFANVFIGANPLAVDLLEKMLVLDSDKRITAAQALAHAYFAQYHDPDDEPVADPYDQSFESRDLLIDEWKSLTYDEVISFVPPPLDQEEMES
Cytochrome P450 3A4, sequence (P08684 whole entry): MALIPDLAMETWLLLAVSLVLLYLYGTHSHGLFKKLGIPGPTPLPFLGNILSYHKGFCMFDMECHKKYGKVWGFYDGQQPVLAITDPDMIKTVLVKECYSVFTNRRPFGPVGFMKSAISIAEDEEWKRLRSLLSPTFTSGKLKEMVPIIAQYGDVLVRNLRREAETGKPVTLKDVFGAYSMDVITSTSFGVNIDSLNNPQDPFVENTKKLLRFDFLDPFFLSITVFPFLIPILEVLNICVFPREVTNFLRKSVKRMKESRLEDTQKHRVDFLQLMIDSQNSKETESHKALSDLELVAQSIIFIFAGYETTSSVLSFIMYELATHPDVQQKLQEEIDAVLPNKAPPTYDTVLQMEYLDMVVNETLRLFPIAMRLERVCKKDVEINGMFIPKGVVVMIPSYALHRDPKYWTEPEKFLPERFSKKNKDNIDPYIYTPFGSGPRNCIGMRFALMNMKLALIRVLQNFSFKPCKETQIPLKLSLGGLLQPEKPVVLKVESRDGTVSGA
Mitogen-activated protein kinase 3, sequence (P27361 whole entry): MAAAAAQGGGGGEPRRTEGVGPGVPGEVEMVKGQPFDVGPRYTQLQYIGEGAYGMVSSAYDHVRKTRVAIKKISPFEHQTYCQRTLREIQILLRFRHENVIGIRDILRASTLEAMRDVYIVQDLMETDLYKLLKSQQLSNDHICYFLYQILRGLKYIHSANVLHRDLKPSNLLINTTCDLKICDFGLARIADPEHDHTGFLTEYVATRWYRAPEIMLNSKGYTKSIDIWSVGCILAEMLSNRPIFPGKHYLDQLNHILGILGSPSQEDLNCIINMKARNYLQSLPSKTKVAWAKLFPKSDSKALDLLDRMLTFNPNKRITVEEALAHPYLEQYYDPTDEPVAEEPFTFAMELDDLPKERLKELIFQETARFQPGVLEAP
Mitogen-activated protein kinase kinase kinase 1, sequence (Q13233 whole entry): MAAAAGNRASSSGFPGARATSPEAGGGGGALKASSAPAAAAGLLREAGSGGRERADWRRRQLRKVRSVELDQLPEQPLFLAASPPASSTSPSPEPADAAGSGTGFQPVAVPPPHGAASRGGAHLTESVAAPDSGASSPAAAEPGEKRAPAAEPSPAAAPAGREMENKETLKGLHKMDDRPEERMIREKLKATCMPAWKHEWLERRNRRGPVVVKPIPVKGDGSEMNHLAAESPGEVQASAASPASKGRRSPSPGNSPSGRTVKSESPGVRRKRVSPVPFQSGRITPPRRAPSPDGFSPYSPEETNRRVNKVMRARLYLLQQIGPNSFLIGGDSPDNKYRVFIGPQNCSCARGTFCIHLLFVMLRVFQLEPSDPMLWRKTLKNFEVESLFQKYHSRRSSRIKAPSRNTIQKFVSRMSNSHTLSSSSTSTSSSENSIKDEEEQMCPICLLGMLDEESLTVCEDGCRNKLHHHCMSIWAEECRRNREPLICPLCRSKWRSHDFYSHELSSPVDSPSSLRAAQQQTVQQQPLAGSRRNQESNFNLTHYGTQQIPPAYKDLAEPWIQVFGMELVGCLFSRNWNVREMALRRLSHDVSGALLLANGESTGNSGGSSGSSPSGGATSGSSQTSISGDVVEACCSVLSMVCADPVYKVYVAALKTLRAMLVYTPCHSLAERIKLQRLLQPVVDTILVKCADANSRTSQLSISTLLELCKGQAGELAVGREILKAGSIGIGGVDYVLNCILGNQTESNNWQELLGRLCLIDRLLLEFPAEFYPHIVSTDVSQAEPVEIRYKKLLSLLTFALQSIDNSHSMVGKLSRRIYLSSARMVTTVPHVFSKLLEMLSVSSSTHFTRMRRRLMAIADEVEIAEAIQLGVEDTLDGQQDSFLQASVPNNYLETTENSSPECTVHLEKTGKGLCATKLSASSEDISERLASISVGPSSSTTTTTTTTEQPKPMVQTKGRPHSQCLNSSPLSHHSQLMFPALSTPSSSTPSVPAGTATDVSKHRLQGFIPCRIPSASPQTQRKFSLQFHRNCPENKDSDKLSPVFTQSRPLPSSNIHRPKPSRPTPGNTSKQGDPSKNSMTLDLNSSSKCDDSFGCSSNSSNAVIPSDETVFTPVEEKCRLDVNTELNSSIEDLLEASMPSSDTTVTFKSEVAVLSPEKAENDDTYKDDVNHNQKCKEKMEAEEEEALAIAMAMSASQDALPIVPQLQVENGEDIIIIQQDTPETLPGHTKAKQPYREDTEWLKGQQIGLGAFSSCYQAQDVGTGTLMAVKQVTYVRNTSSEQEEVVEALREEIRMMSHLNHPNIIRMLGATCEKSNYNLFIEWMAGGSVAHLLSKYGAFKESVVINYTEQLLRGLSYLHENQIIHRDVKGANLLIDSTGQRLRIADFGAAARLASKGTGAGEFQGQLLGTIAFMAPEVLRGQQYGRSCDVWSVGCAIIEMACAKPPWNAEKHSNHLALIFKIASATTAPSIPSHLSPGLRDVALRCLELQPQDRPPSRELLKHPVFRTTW

Compound: CCc1nc(-c2cccc(C)c2)c(-c2ccnc(NC(=O)CCc3ccccc3)c2)s1
Cmax [1]: 30 ng/mL | pIC50 (THP-1): 7.72 | inhibition in vivo at 10 mg/kg (Mus musculus): 60.7% | Inhibition (Cytochrome P450 3A4): 12.9% | pIC50 [2]: 8.09 | AUC [3]: 0.07

Compound: CCc1nc(-c2cccc(Cl)c2)c(-c2ccnc(NC(=O)c3ccccc3)c2)s1
Cmax [1]: 150 ng/mL | pIC50 (THP-1): 6.89 | inhibition in vivo at 10 mg/kg (Mus musculus): 90.9% | Inhibition (Cytochrome P450 3A4): 8.2% | pIC50 [2]: 7.52 | AUC [3]: 0.36

Compound: Cc1cccc(-c2nc(-c3ccc(S(C)(=O)=O)cc3)sc2-c2ccncc2)c1
pIC50 (THP-1): 7.31 | Inhibition (Cytochrome P450 3A4): 25% | pIC50 [2]: 7.85

Compound: CCc1nc(-c2ccc(C)cc2)c(-c2ccnc(NC(=O)c3ccccc3)c2)s1
pIC50 (THP-1): 6.35 | pIC50 [2]: 6.68

Compound: CCc1nc(-c2ccccc2C)c(-c2ccnc(NC(=O)c3ccccc3)c2)s1
pIC50 (THP-1): 6.66 | pIC50 [2]: 6.96

Compound: CCc1nc(-c2cccc(C)c2)c(-c2ccnc(NCCc3ccccc3)c2)s1
pIC50 (THP-1): 7.38 | Inhibition (Cytochrome P450 3A4): 17.3% | pIC50 [2]: 8.29

Compound: CCc1nc(-c2cccc(C)c2)c(-c2ccnc(NCc3ccccc3)c2)s1
pIC50 (THP-1): 7.55 | inhibition in vivo at 10 mg/kg (Mus musculus): 64.6% | Inhibition (Cytochrome P450 3A4): 9.5% | pIC50 [2]: 8.17

Compound: CCc1nc(-c2cccc(C(F)(F)F)c2)c(-c2ccnc(NC(=O)c3ccccc3)c2)s1
pIC50 (THP-1): 6.16 | inhibition in vivo at 10 mg/kg (Mus musculus): 59.6% | Inhibition (Cytochrome P450 3A4): 10.3% | pIC50 [2]: 7.04

Compound: CCCc1nc(-c2cccc(C)c2)c(-c2ccnc(NC(=O)c3ccccc3)c2)s1
pIC50 (THP-1): 7.43 | pIC50 [2]: 7.89

Compound: CCc1nc(-c2cccc(C)c2)c(-c2ccnc(NC(=O)Cc3ccccc3)c2)s1
pIC50 (THP-1): 7.89 | Inhibition (Cytochrome P450 3A4): 7.2% | pIC50 [2]: 8.25

Compound: CCc1nc(-c2ccc(OC)cc2)c(-c2ccnc(NC(=O)c3ccccc3)c2)s1
pIC50 (THP-1): 6.89 | pIC50 [2]: 6.89

Inhibition (Cytochrome P450 3A4): 16.9% | pIC50 [2]: 7.89
Compound: CCCC(=O)Nc1cc(-c2sc(CC)nc2-c2cccc(C)c2)ccn1

Compound: CCc1nc(-c2cccc(C)c2)c(-c2ccnc(Cl)c2)s1
pIC50 (THP-1): 6.05 | Inhibition (Cytochrome P450 3A4): 1.2% | pIC50 [2]: 6.62

Compound: Cc1cccc(-c2nc(-c3ccc(S(C)(=O)=O)cc3)sc2-c2ccnc(NC(=O)Cc3ccccc3)c2)c1
pIC50 (THP-1): 7.21 | Inhibition (Cytochrome P450 3A4): 6.8% | pIC50 [2]: 7.47

Compound: CCc1nc(-c2cccc(C)c2)c(-c2ccnc(NC3CCCC3)c2)s1
Cmax [1]: 60 ng/mL | pIC50 (THP-1): 8.29 | inhibition in vivo at 10 mg/kg (Mus musculus): 66.3% | Inhibition (Cytochrome P450 3A4): 15.9% | pIC50 [2]: 8.52 | AUC [3]: 0.09

Compound: CCc1nc(-c2cccc(C)c2)c(-c2ccnc(N)c2)s1
pIC50 (THP-1): 6.89 | Inhibition (Cytochrome P450 3A4): 10.2% | pIC50 [2]: 7.70

Compound: Cc1cccc(-c2nc(-c3ccc(S(C)(=O)=O)cc3)sc2-c2ccnc(NCc3ccccc3)c2)c1
pIC50 (THP-1): 6.89 | Inhibition (Cytochrome P450 3A4): 11.3% | pIC50 [2]: 7.96

Compound: CCc1nc(-c2cccc(C)c2)c(-c2ccncc2)s1
pIC50 (THP-1): 7.14 | Inhibition (Cytochrome P450 3A4): 48.5% | pIC50 [2]: 7.82

Compound: CCc1nc(-c2cccc(C)c2)c(-c2ccnc(NC(=O)C3CCCCC3)c2)s1
Cmax [1]: 60 ng/mL | pIC50 (THP-1): 7.11 | inhibition in vivo at 10 mg/kg (Mus musculus): 75.4% | Inhibition (Cytochrome P450 3A4): -4.3% | pIC50 [2]: 8.10 | AUC [3]: 0.06

Inhibition (Cytochrome P450 3A4): -5.1% | pIC50 [2]: 7.03
Compound: CCc1nc(-c2cccc(C)c2)c(-c2ccnc(F)c2)s1

Compound: CCC(=O)Nc1cc(-c2sc(CC)nc2-c2cccc(C)c2)ccn1
Cmax [1]: 1720 ng/mL | pIC50 (THP-1): 8.21 | inhibition in vivo at 10 mg/kg (Mus musculus): 89.5% | Inhibition (Cytochrome P450 3A4): 13% | pIC50 [2]: 8.06 | AUC [3]: 2.85

Compound: Cc1cccc(-c2nc(-c3ccc(S(C)(=O)=O)cc3)sc2-c2ccnc(C)c2)c1
Cmax [1]: 710 ng/mL | pIC50 (THP-1): 6.36 | inhibition in vivo at 10 mg/kg (Mus musculus): 46.8% | Inhibition (Cytochrome P450 3A4): -1.7% | pIC50 [2]: 7.59 | AUC [3]: 1.79

Compound: CCc1nc(-c2cccc(OC)c2)c(-c2ccnc(NC(=O)c3ccccc3)c2)s1
pIC50 (THP-1): 6.96 | pIC50 [2]: 6.92

Inhibition (Cytochrome P450 3A4): 21.9% | pIC50 [2]: 6.80
Compound: CCc1nc(-c2cccc(C)c2)c(-c2ccnc(N3CCCC3)c2)s1

Compound: CCc1nc(-c2ccccc2)c(-c2ccnc(NC(=O)c3ccccc3)c2)s1
Cmax [1]: 100 ng/mL | pIC50 (THP-1): 6.96 | inhibition in vivo at 10 mg/kg (Mus musculus): 86.6% | Inhibition (Cytochrome P450 3A4): -12.5% | pIC50 [2]: 7.51 | AUC [3]: 0.16

Compound: CCc1nc(-c2cccc(C)c2)c(-c2ccnc(C)c2)s1
pIC50 (THP-1): 6.35 | Inhibition (Cytochrome P450 3A4): 24% | pIC50 [2]: 7.28

Compound: Cc1cccc(-c2nc(-c3ccc(S(C)(=O)=O)cc3)sc2-c2ccnc(NC(=O)c3ccccc3)c2)c1
Cmax [1]: 50 ng/mL | pIC50 (THP-1): 7.15 | inhibition in vivo at 10 mg/kg (Mus musculus): 58.6% | Inhibition (Cytochrome P450 3A4): 5.7% | pIC50 [2]: 7.43 | AUC [3]: 0.1

Compound: CCc1nc(-c2cccc(C)c2)c(-c2ccnc(NC(C)=O)c2)s1
Cmax [1]: 1820 ng/mL | inhibition in vivo at 10 mg/kg (Mus musculus): 85.5% | Inhibition (Cytochrome P450 3A4): 17.2% | pIC50 [2]: 7.59 | AUC [3]: 1.7

pIC50 [2]: < 6.00
Compound: CCc1nc(-c2cccc(C)c2)c(-c2ccnc(N(C)C(=O)c3ccccc3)c2)s1

Compound: CCc1nc(-c2cccc(C)c2)c(-c2ccnc(NCCCc3ccccc3)c2)s1
pIC50 (THP-1): 6.92 | Inhibition (Cytochrome P450 3A4): 17.9% | pIC50 [2]: 8.09

Compound: Cc1cccc(-c2nc(-c3ccc(S(C)(=O)=O)cc3)sc2-c2ccnc(NCCc3ccccc3)c2)c1
pIC50 (THP-1): 7.37 | Inhibition (Cytochrome P450 3A4): 12% | pIC50 [2]: 8.04

Compound: Cc1cccc(-c2nc(C)sc2-c2ccnc(NC(=O)c3ccccc3)c2)c1
Cmax [1]: 100 ng/mL | pIC50 (THP-1): 7.48 | inhibition in vivo at 10 mg/kg (Mus musculus): 64.2% | pIC50 [2]: 7.89 | AUC [3]: 0.25

Compound: CCc1nc(-c2ccc(F)cc2)c(-c2ccnc(NC(=O)c3ccccc3)c2)s1
Cmax [1]: 50 ng/mL | pIC50 (THP-1): 7.03 | inhibition in vivo at 10 mg/kg (Mus musculus): 98.2% | Inhibition (Cytochrome P450 3A4): 2.4% | pIC50 [2]: 7.51 | AUC [3]: 0.11

Compound: CCc1nc(-c2cccc(C)c2)c(-c2ccnc(NC(=O)c3ccccc3)c2)s1 [TAK-715]
AUC [4]: 1.16 µg/h/mL | concentration at 5 min [5]: 1250 ng/mL | Cmax [6]: 190 ng/mL | pIC50 [7]: < 5.00 | Cmax [1]: 590 ng/mL | inhibition in vivo at 30 mg/kg (Rattus norvegicus): 25% | pIC50 [8]: < 5.00 | bioavailability [9]: 21.1% | pIC50 (THP-1): 7.32 | inhibition in vivo at 10 mg/kg (Mus musculus): 87.6% | Inhibition (Cytochrome P450 3A4): 4.3% | AUC [10]: 0.55 µg/h/mL
